Series [1] in a line: Lipophilicity (Rm) (liquid chromatography). Type of series: physicochemical. In a few lines: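 Rm is measured for drug cations at pH 2 by liquid-liquid chromatography on a cellulose support.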
A short description of series [2]: Binding affinity towards poly[d(A-T)] (fluorometric method). Type of series: ADME. A digest of the protocol:
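Log R for binding to poly[d(A-T)] measured fluorometrically, corrected for quenching.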

For series [3], the system named is L1210. As to the kind of experiment: In vitro test for 50% reduction of cell number (of control) after 70 hr incubation with cultures of murine L1210 leukemia cells. The settings on record: Mus musculus, L1210, 70 h; read-out: ID50 (the source's name). Type of series: functional.
The subject of series [4] is P388. Put plainly: Dose of drug needed to provide a percentage increase in life span of tumor-bearing mice in vivo of […]% compared to untreated controls after inoculation of 10e6 P388 leukemia cells; h=ILS of >50% could not be obtained at any dose level. Type of series: functional, organism-based. The settings on record: Mus musculus.
The subject of series [5] is P388. Put plainly: In vivo tumor cell selectivity (ILSmax values)for percentage increase in life span of treated animals over that of P388 tumor bearing untreated control animals. The class given is functional, Mus musculus.
Series [6] relates to P388. As to the kind of experiment: In vivo inhibition of P388 in mice for optimal (highest nonacutely toxic) dose (OD). The class given is functional, Mus musculus. In a few lines:
(§1)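 F1 (DBA/2J × C57BlJ) mice, 19-21 g, either sex, inoculated with 10^6 P388 leukemia cells on day 0. Drug given ip in 0.1 mL 30% aqueous ethanol on days 1, 5 and 9, as a solution or, at highest doses, as a sonicated suspension. Doses stepped down from a toxic level at 0.67-fold intervals. Groups of six mice; ILS relative to 20-30 controls. OD is the highest nonacutely toxic daily dose.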

For series [7], the system named is P388. As to the kind of experiment: Tumor cell selectivity (ILSmax values) was evaluated in vivo for the percentage increase in life span of treated animals over that of P388 tumor bearing untreated control animals; h=ILS of >50% could not be obtained at any dose level. The settings on record: Mus musculus. Type of series: functional, organism-based. In a few lines:
as §1

For series [8], the system named is P388. Put plainly: Tumor cell selectivity (ILSmax values) was evaluated in vivo for the percentage increase in life span of treated animals over that of P388 tumor bearing untreated control animals; h=ILS of >20% could not be obtained at any dose level. The class given is functional, organism-based. The note with it: Mus musculus. In a few lines:
as §1

The structures appear in SMILES notation. Some results are limits rather than exact numbers.

In series [1], `CS(=O)(=O)Nc1ccc(Nc2c3ccccc3nc3cc([N+](=O)[O-])ccc23)cc1` had a Rm of -0.18. Also, the “Log K” value in series [2] amounted to 6.51. For the same compound, the IC50 in series [3] was 0.09 µM. For the same compound, the D50 result in series [4] was “ILS not obtained”. Besides, the Activity in series [5] is reported as 43%. Further, the OD in series [6] worked out at 8.9 mg/kg/day.

`Cc1ccc2nc3ccccc3c(Nc3ccc(NS(C)(=O)=O)cc3)c2c1` registered a Rm in series [1] of 0.14. Besides, in series [2], the “Log K” value was determined as 5.7. Further, the IC50 in series [3] stood at 0.68 µM. In addition, the D50 result in series [4] is on record as “ILS not obtained”. In addition, in series [5], the Activity is 39%. This compound also gave an OD in series [6] of 100 mg/kg/day.

Take `CS(=O)(=O)Nc1ccc(Nc2c3ccccc3nc3cc(Br)ccc23)cc1`: the Rm in series [1] is recorded as 0.16. Further, the “Log K” value in series [2] came to 6.93. Moreover, the IC50 in series [3] was determined as 0.016 µM. Besides, in series [4], the D50 result is recorded as “ILS not obtained”. The compound also returned an Activity in series [5] of 33%. In series [6], this compound came in with an OD of 100 mg/kg/day.

For the compound `COc1cc(NS(C)(=O)=O)ccc1Nc1c2ccccc2nc2ccc(C)cc12`, in series [1], the Rm came out at 0.4. In addition, the “Log K” value in series [2] was determined as 5.35. Also, in series [3], the IC50 is 1.4 µM. The D50 entry in series [4] is “ILS not obtained”. In addition, the Activity in series [5] was found to be 34%. The OD in series [6] is 69 mg/kg/day.

In series [1], `CS(=O)(=O)Nc1ccc(Nc2c3ccccc3nc3cc(S(C)(=O)=O)ccc23)cc1` came in with a Rm of -0.2. The “Log K” value in series [2] turned out to be 5.3. Also, the IC50 in series [3] was more than 2.2 µM. The D50 result in series [4] is “ILS not obtained”. In addition, the Activity entry in series [7] is given as “ILS not obtained”. This compound had an OD in series [6] of 150 mg/kg/day.

Compound `CS(=O)(=O)Nc1ccc(Nc2c3ccccc3nc3ccc(Cl)cc23)cc1` showed a Rm in series [1] of 0.15. Further, the “Log K” value in series [2] amounted to 5.62. Further, in series [3], the IC50 worked out at 3.8 µM. In addition, the D50 entry in series [4] is given as “ILS not obtained”. Further, the Activity entry in series [7] is recorded as “ILS not obtained”. For the same compound, the OD in series [6] was found to be 150 mg/kg/day.

In series [1], `COP(=O)(Nc1ccc(Nc2c3ccccc3nc3ccc(C)cc23)cc1)OC` registered a Rm of 0.43. In series [2], the “Log K” value was determined as 6.09. In addition, the IC50 in series [3] stood at 0.286 µM. In addition, in series [4], the D50 result is “ILS not obtained”. This compound registered an Activity in series [5] of 36%. In addition, in series [6], the OD worked out at 20 mg/kg/day.

`COc1cc(NP(=O)(OC)OC)ccc1Nc1c2ccccc2nc2ccc(C)cc12`: in series [1], the Rm worked out at 0.55. Moreover, the “Log K” value in series [2] was 5.28. Moreover, in series [3], the IC50 was found to be 0.985 µM. In addition, the D50 result in series [4] is listed as “ILS not obtained”. In series [5], the Activity is reported as 25%. The compound also showed an OD in series [6] of 30 mg/kg/day.

Turning to `COP(=O)(Nc1ccc(Nc2c3ccccc3nc3cc([N+](=O)[O-])ccc23)cc1)OC`, the Rm in series [1] came out at 0.14. In addition, the “Log K” value in series [2] is on record as 6.73. For the same compound, in series [3], the IC50 worked out at 0.074 µM. Further, the D50 result in series [4] is given as “ILS not obtained”. Further, the Activity in series [5] amounted to 22%. This compound gave an OD in series [6] of 8.9 mg/kg/day.

On to `COP(=O)(Nc1ccc(Nc2c3ccccc3nc3ccc(Cl)cc23)cc1)OC`, for which the Rm in series [1] was found to be 0.37. Also, in series [2], the “Log K” value was found to be 6.17. Moreover, the IC50 in series [3] was 0.9 µM. The D50 result in series [4] is given as “ILS not obtained”. The Activity entry in series [7] is “ILS not obtained”. In series [6], this compound displayed an OD of 100 mg/kg/day.

As to `COc1ccc2nc3ccccc3c(Nc3ccc(NP(=O)(OC)OC)cc3)c2c1`, in series [1], the Rm is 0.29. In series [2], the “Log K” value is reported as 6.25. For the same compound, the IC50 in series [3] amounted to 0.92 µM. In addition, in series [4], the D50 result is “ILS not obtained”. In series [5], this compound yielded an Activity of 38%. The OD in series [6] stood at 45 mg/kg/day.

In turn, `COc1ccc2nc3ccccc3c(Nc3ccc(NS(C)(=O)=O)cc3)c2c1` came in with a Rm in series [1] of -0.04. The “Log K” value in series [2] is on record as 6. Also, the IC50 in series [3] was found to be 2.5 µM. For the same compound, the D50 entry in series [4] is on record as “ILS not obtained”. Besides, in series [8], the Activity result is given as “ILS not obtained”. In addition, the OD in series [6] worked out at 150 mg/kg/day.

(Values after ChEMBL document CHEMBL1122747, “Potential antitumor agents. 42. Structure-activity relationships for acridine-substituted dimethyl phosphoramidate derivatives of 9-anilinoacridine” (J Med Chem, 1984).)
